Experimental data as given in ChEMBL document CHEMBL1250448, “Inhibitor hijacking of Akt activation” (Nat Chem Biol, 2009).

Assays:
[1] = target: Mitogen-activated protein kinase 1 (Homo sapiens) (UniProt P28482); assay: Inhibition of MAPK1 at 1 uM in presence of 10 uM ATP by Select Screen kinase assay relative to untreated control
How it was run: (§1)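 Single-concentration profiling at 1 μM against a panel of 220 purified kinases, run as an outsourced SelectScreen kinase profiling service. Activity is expressed as percent inhibition.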

[2] = target: AMP-activated protein kinase (AMPK) alpha-1/beta-1/gamma-1 (Homo sapiens) (UniProt P54619+Q9Y478+Q13131); assay: Inhibition of AMPK A1/B1/G1 at 1 uM in presence of 10 uM ATP by Select Screen kinase assay relative to untreated control; type: protein-complex assay
AMP-activated protein kinase (AMPK) alpha-1/beta-1/gamma-1 (Homo sapiens), sequence (P54619 whole entry): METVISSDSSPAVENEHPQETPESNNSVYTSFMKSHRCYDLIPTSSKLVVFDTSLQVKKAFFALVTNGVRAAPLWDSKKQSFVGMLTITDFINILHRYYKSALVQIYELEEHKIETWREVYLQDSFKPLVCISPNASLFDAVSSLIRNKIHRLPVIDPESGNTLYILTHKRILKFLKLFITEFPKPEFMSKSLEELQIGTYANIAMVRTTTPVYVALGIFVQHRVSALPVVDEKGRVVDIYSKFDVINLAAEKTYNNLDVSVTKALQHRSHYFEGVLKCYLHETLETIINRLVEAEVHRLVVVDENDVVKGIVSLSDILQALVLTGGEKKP
AMP-activated protein kinase (AMPK) alpha-1/beta-1/gamma-1 (Homo sapiens), sequence (Q13131 whole entry partner): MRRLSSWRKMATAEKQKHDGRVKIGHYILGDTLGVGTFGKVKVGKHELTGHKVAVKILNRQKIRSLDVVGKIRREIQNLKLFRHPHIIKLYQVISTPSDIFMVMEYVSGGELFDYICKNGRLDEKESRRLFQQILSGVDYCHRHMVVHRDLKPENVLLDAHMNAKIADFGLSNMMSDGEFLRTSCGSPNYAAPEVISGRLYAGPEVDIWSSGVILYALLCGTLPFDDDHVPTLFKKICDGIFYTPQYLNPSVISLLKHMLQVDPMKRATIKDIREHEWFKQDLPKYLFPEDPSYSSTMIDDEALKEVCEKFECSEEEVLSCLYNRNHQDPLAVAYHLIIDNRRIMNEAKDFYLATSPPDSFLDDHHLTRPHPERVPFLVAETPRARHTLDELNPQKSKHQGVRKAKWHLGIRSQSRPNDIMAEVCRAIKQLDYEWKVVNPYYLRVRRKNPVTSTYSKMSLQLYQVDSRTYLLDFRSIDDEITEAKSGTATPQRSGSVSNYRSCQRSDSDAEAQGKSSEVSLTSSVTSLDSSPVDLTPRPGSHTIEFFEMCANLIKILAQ
AMP-activated protein kinase (AMPK) alpha-1/beta-1/gamma-1 (Homo sapiens), sequence (Q9Y478 2-270 partner limits assumed): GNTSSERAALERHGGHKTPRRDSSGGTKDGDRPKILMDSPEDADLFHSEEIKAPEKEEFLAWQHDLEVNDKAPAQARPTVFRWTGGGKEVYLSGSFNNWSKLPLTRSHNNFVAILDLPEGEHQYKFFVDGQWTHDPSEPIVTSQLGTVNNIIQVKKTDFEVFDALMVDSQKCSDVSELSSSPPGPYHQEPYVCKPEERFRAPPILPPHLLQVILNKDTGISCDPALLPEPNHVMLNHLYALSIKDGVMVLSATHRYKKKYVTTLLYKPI
How it was run: (§2)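 Single-point screen at 1 μM against a panel of 220 purified kinases, run by Invitrogen staff as a SelectScreen profiling service. Read-out is percent inhibition of kinase activity.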

[3] = target: Serine/threonine-protein kinase Nek4 (Homo sapiens) (UniProt P51957); assay: Inhibition of NEK4 at 1 uM in presence of 100 uM ATP by Select Screen kinase assay relative to untreated control; how it was run: as §1
Serine/threonine-protein kinase Nek4 (Homo sapiens), sequence (P51957 whole entry, looked up): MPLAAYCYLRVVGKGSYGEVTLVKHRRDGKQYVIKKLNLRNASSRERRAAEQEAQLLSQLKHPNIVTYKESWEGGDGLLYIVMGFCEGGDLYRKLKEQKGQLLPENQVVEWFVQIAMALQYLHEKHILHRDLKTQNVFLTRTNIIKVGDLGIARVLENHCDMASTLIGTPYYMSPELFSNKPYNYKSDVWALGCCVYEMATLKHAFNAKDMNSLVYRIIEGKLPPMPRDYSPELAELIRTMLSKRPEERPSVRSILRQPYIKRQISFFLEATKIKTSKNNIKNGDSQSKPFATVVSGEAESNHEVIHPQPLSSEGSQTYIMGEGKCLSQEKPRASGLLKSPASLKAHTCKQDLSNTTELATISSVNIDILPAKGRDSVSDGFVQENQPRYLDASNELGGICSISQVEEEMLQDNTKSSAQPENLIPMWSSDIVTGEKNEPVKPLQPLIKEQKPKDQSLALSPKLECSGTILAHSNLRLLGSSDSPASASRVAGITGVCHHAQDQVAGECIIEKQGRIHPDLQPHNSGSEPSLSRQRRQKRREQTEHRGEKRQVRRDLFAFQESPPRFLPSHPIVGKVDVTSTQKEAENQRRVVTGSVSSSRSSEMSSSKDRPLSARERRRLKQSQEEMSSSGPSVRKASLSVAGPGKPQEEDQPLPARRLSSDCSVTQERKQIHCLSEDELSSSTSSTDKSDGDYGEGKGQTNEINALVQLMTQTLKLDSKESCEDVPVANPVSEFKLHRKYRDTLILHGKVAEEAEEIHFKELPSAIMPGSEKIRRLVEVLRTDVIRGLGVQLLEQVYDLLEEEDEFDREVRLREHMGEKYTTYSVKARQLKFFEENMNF

[4] = target: Proto-oncogene tyrosine-protein kinase Src (Homo sapiens) (UniProt P12931); assay: Inhibition of SRC at 1 uM in presence of 10 uM ATP by Select Screen kinase assay relative to untreated control
Proto-oncogene tyrosine-protein kinase Src (Homo sapiens), sequence (P12931 2-536 limits assumed): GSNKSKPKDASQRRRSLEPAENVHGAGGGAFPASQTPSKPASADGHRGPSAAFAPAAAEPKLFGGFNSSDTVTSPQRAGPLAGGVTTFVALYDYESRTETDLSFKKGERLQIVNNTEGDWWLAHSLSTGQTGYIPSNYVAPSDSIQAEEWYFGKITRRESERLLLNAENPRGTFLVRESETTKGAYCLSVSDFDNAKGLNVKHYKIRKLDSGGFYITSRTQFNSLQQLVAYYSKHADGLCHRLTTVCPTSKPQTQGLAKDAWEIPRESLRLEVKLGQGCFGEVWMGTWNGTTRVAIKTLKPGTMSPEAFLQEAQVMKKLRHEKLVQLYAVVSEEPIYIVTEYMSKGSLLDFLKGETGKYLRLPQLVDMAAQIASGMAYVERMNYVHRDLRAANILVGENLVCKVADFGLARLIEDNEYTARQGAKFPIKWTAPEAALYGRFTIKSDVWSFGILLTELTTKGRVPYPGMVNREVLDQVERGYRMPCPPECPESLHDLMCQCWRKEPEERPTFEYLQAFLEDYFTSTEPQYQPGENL
How it was run: (§3)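 Commercial SelectScreen profiling panel of 220 purified kinases. Each kinase was tested at a single inhibitor concentration of 1 μM, and activity was expressed as percent inhibition.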

[5] = target: Tyrosine-protein kinase Yes (Homo sapiens) (UniProt P07947); assay: Inhibition of YES1 at 1 uM in presence of 10 uM ATP by Select Screen kinase assay relative to untreated control; how it was run: as §3
Tyrosine-protein kinase Yes (Homo sapiens), sequence (P07947 2-543 limits assumed): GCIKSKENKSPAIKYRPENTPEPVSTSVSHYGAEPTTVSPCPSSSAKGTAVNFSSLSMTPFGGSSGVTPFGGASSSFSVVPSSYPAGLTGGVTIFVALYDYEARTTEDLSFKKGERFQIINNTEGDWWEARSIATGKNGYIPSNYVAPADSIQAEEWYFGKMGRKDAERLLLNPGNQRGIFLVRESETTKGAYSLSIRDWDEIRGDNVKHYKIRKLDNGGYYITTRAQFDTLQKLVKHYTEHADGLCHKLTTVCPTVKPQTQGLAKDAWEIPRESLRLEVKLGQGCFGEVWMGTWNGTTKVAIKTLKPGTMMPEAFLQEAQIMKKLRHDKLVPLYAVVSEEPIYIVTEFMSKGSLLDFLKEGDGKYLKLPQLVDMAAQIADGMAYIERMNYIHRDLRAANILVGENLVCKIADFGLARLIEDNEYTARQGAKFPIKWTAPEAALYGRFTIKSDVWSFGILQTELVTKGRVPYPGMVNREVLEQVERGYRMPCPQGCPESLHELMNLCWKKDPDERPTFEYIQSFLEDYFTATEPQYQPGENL

[6] = target: T1, Serine/threonine-protein kinase TAO2 (Homo sapiens) (UniProt Q9UL54); assay: Inhibition of TAOK2 at 1 uM in presence of 10 uM ATP by Select Screen kinase assay relative to untreated control; how it was run: as §3
T1 sequence (whole entry): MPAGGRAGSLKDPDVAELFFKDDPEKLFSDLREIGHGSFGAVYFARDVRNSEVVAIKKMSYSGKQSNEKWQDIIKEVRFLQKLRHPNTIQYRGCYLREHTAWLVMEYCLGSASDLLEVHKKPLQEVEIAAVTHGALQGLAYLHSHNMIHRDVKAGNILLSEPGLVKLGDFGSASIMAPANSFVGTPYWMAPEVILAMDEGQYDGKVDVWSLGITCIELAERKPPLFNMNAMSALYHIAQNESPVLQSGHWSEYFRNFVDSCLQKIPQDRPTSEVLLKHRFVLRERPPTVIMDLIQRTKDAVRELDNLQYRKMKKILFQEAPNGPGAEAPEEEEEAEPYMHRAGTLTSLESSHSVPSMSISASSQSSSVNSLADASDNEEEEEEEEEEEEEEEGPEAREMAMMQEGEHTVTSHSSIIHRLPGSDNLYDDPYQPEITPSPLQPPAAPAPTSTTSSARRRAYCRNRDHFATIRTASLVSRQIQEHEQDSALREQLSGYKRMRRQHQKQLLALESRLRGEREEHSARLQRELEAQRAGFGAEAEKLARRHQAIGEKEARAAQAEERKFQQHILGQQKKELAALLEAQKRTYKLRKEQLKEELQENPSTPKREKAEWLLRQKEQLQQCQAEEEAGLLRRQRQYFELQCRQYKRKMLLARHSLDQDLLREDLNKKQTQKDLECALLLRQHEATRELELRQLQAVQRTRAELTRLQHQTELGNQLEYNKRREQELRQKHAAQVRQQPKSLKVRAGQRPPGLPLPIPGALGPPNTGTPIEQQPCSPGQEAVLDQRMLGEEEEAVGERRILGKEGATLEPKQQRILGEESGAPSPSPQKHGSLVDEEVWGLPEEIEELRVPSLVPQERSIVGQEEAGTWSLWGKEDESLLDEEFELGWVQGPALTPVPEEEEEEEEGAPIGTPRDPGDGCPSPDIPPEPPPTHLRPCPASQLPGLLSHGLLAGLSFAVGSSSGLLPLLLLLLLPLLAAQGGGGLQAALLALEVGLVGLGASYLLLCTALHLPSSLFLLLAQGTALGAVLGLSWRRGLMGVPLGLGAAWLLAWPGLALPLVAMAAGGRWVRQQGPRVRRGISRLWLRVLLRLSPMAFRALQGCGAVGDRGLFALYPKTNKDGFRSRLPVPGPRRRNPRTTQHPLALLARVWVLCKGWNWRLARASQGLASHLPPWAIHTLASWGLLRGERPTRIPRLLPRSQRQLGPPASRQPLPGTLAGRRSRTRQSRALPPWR

[7] = target: Casein kinase I isoform gamma-1 (Homo sapiens) (UniProt Q9HCP0); assay: Inhibition of CSNK1G1 at 1 uM in presence of 10 uM ATP by Select Screen kinase assay relative to untreated control; how it was run: as §2
Casein kinase I isoform gamma-1 (Homo sapiens), sequence (Q9HCP0 whole entry, looked up, canonical isoform): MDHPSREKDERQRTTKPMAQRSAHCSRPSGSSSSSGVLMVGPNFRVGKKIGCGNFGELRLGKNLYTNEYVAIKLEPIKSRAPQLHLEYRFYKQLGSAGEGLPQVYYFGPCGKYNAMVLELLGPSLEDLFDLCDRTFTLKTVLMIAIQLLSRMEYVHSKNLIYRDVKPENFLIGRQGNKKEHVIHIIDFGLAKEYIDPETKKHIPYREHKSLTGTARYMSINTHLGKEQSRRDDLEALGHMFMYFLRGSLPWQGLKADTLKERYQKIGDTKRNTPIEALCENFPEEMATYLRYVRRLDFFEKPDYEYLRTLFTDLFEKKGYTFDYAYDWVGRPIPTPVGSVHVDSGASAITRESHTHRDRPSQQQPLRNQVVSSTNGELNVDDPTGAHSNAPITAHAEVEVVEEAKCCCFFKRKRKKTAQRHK

[8] = target: T2, Rhodopsin kinase GRK7 (Homo sapiens) (UniProt Q8WTQ7); assay: Inhibition of GRK7 at 1 uM in presence of 10 uM ATP by Select Screen kinase assay relative to untreated control; how it was run: as §1
T2 sequence (whole entry): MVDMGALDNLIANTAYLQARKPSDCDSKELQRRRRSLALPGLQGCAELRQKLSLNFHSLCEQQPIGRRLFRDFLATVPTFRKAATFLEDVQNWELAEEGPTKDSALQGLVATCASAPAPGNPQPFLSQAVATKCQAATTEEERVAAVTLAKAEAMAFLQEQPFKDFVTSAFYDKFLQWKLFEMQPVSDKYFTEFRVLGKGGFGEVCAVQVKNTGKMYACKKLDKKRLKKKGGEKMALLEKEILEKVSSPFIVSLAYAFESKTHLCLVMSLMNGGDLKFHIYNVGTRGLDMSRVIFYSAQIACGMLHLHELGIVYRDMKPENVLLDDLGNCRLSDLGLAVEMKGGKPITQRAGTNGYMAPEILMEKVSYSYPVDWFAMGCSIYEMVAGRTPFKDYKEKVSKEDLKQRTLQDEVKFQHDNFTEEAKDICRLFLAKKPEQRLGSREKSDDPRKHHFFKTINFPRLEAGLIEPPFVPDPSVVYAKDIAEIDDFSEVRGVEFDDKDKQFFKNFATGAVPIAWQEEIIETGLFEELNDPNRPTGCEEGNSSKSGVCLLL

Mitogen-activated protein kinase 1 (Homo sapiens), sequence (P28482 whole entry): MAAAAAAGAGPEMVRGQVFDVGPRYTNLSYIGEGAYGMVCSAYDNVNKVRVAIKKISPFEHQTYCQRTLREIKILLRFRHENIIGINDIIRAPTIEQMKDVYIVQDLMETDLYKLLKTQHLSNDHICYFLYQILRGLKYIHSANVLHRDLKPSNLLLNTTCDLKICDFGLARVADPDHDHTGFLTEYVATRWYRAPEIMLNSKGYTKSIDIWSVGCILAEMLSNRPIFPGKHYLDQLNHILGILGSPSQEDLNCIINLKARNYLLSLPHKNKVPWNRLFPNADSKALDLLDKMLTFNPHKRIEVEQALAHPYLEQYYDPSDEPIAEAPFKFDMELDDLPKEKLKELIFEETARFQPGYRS

| inhibition [1] [%] | inhibition [2] [%] | inhibition [3] [%] | inhibition [4] [%] | inhibition [5] [%] | inhibition [6] [%] | inhibition [7] [%] | inhibition [8] [%] | SMILES |
| --- | --- | --- | --- | --- | --- | --- | --- | --- |
| 52 | 89 | 24 | 27 | 36 | 82 | 10 | 17 | O=C(NCCCNc1nc(Nc2cccc(NC(=O)N3CCCC3)c2)ncc1I)c1cccs1 |
| 11 | 42 | 10 | 10 | 20 | 2 | 11 | 34 | COc1ccccc1N1CCN(c2ncnc3[nH]nc(Br)c23)CC1 |

| SMILES | inhibition [1] [%] | inhibition [2] [%] | inhibition [3] [%] | inhibition [4] [%] | inhibition [5] [%] | inhibition [6] [%] | inhibition [7] [%] | inhibition [8] [%] |
| --- | --- | --- | --- | --- | --- | --- | --- | --- |
| Cc1n[nH]c2ccc(-c3cncc(OC[C@@H](N)Cc4c[nH]c5ccccc45)c3)cc12 | 61 | 57 | 41 | 11 | 20 | 35 | 62 | 102 |
